# Assays:
# [1] = tested on: Trypanosoma brucei rhodesiense; experiment: Antitrypanosomal activity against Trypanosoma brucei rhodesiense STIB900 infected in rat L6 cells after 72 hrs by alamar blue assay; type: functional, organism-based; conditions: Trypanosoma brucei, STIB900, 72 h
# [2] = tested on: Trypanosoma brucei brucei; experiment: Antitrypanosomal activity against diminazene-, pentamidine-, and melaminophenyl arsenical-resistant HAPT1-deficient Trypanosoma brucei brucei B48 after 3 days by alamar blue assay; type: functional, organism-based; conditions: Trypanosoma brucei, B48, 72 h
# Outline: (§1)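 Bloodstream-form T. b. brucei (wild-type s427; TbAT1-KO, made from s427 by TbAT1 deletion; B48, selected from TbAT1-KO in vitro on pentamidine, lacking functional HAPT1). Cells were exposed to compound for 48 h, then resazurin (Alamar blue) was added for a further 24 h. A single fluorescence reading gave EC50.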
# [3] = Selectivity index, ratio of EC50 for human HEK cells to EC50 for wild type Trypanosoma brucei brucei Lister 427; type: toxicity, cell-based, HEK293; conditions: HEK cells, read-out: Ratio EC50
# Outline: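 Ratio of EC₅₀ in HEK cells to EC₅₀ in wild-type T. b. brucei s427, both from resazurin assays.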
# [4] = tested on: Trypanosoma brucei brucei; experiment: Resistance factor, ratio of EC50 for diminazene-, pentamidine-, and melaminophenyl arsenical-resistant HAPT1-deficient Trypanosoma brucei brucei B48 to EC50 for wild type Trypanosoma brucei brucei Lister 427; type: functional
# Outline: (§2)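 Resistance factor is the EC50 in the resistant line (TbAT1-KO or B48) divided by the EC50 in wild-type s427. […] Resistant and wild-type EC50s were compared by Student t-test.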
# [5] = tested on: Trypanosoma brucei brucei; experiment: Resistance factor, ratio of EC50 for diminazene aceturate-resistant TbAT1 gene-deficient Trypanosoma brucei brucei AT1-KO to EC50 for wild type Trypanosoma brucei brucei Lister 427; type: functional; outline: as §2
# [6] = tested on: Trypanosoma brucei brucei; experiment: Antitrypanosomal activity against diminazene aceturate-resistant TbAT1 gene-deficient Trypanosoma brucei brucei AT1-KO after 3 days by alamar blue assay; type: functional, organism-based; conditions: Trypanosoma brucei, AT1-KO, 72 h; outline: as §1
# [7] = tested on: Trypanosoma brucei brucei; experiment: Antitrypanosomal activity against wild type Trypanosoma brucei brucei Lister 427 after 3 days by alamar blue assay; type: functional, organism-based; conditions: Trypanosoma brucei, Lister 427, 72 h; outline: as §1
# [8] = tested on: L6; experiment: Cytotoxicity against rat L6 cells after 72 hrs by alamar blue assay; type: cell-based; conditions: Rattus norvegicus, L6, 72 h
# [9] = Cytotoxicity against human HEK cells after 3 days by alamar blue assay; type: cell-based, HEK293; conditions: Homo sapiens, HEK293, 72 h
# Outline: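 Human embryonic kidney cells tested by resazurin (Alamar blue) assay: 48 h with compound, then 24 h more after dye addition, single reading; EC₅₀ derived.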
SMILES,EC50 [1],EC50 [2],selectivity ratio [3],Ratio EC50 [4],Ratio EC50 [5],EC50 [6],EC50 [7],EC50 [8],EC50 [9]
CC(C)C[P+](Cc1ccc(C(=O)c2ccc(C[P+](CC(C)C)(CC(C)C)CC(C)C)cc2)cc1)(CC(C)C)CC(C)C.[Br-].[Br-],1.46 µM,6.3 µM,> 110,2.4,3.2,8.34 µM,2.62 µM,> 116 µM,> 300 µM
Fc1c(F)c(F)c([P+](Cc2ccc(Cc3ccc(C[P+](c4ccccc4)(c4ccccc4)c4c(F)c(F)c(F)c(F)c4F)cc3)cc2)(c2ccccc2)c2ccccc2)c(F)c1F.[Br-].[Br-],16 µM,2.74 µM,> 110,1,1.4,3.79 µM,2.68 µM,,> 300 µM
O=S(=O)([O-])c1cccc([P+](Cc2ccc(Cc3ccc(C[P+](c4ccccc4)(c4ccccc4)c4cccc(S(=O)(=O)[O-])c4)cc3)cc2)(c2ccccc2)c2ccccc2)c1,> 92 µM,> 100 µM,,,,> 100 µM,> 100 µM,> 92 µM,> 300 µM
CC(C)C[P+](Cc1ccc(C(=O)c2ccccc2)cc1)(CC(C)C)CC(C)C.[Br-],4.48 µM,6.28 µM,> 50,1.1,1,6.1 µM,5.9 µM,> 209 µM,> 300 µM
CC(=O)N(c1ccc(C[P+](CC(C)C)(CC(C)C)CC(C)C)cc1)c1ccc(C[P+](CC(C)C)(CC(C)C)CC(C)C)cc1,11.4 µM,,,,,,,> 112 µM,
C[P+](C)(Cc1ccc(C(=O)c2ccc(C[P+](C)(C)c3ccccc3)cc2)cc1)c1ccccc1.[Br-].[Br-],8.8 µM,24.6 µM,,1.3,1.5,28.8 µM,19.2 µM,> 139 µM,
CCC[P+](CCC)(CCC)Cc1ccc(C(=O)c2ccc(C[P+](CCC)(CCC)CCC)cc2)cc1.[Br-].[Br-],8.5 µM,31.3 µM,,1.6,1.4,27.2 µM,19.7 µM,> 130 µM,
Fc1c(F)c(F)c([P+](Cc2ccc(Oc3ccc(C[P+](c4ccccc4)(c4ccccc4)c4c(F)c(F)c(F)c(F)c4F)cc3)cc2)(c2ccccc2)c2ccccc2)c(F)c1F.[Br-].[Br-],12.8 µM,6.68 µM,> 10,0.3,0.4,9.9 µM,23.2 µM,5.35 µM,> 300 µM
O=C(c1ccc(C[P+](c2ccco2)(c2ccco2)c2ccco2)cc1)c1ccc(C[P+](c2ccco2)(c2ccco2)c2ccco2)cc1.[Br-].[Br-],13.8 µM,21.7 µM,,0.6,0.9,33.8 µM,36.9 µM,86 µM,
CC(C)C[P+](Cc1ccc(S(=O)(=O)c2ccc(C[P+](CC(C)C)(CC(C)C)CC(C)C)cc2)cc1)(CC(C)C)CC(C)C.[Br-].[Br-],6.31 µM,13.3 µM,,0.8,0.8,13.6 µM,16.7 µM,> 111 µM,
CC[P+](CC)(CC)Cc1ccc(Cc2ccc(C[P+](CC)(CC)CC)cc2)cc1.[Br-].[Br-],18.7 µM,19.3 µM,> 14,0.9,0.9,18.5 µM,21.5 µM,48.3 µM,> 300 µM
CC[P+](CC)(CC)Cc1ccc(Oc2ccc(C[P+](CC)(CC)CC)cc2)cc1.[Br-].[Br-],31.9 µM,36.6 µM,> 8,1,1,34.9 µM,36.5 µM,102 µM,> 300 µM
CC[P+](CC)(Cc1ccc(C(=O)c2ccc(C[P+](CC)(CC)c3ccccc3)cc2)cc1)c1ccccc1.[Br-].[Br-],2.9 µM,15.2 µM,> 35,1.8,2.1,17.8 µM,8.59 µM,> 128 µM,> 300 µM
C[P+](C)(Cc1ccc(Cc2ccc(C[P+](C)(C)c3ccccc3)cc2)cc1)c1ccccc1.[Br-].[Br-],2.59 µM,3.84 µM,> 55,0.7,0.8,4.6 µM,5.45 µM,> 142 µM,> 300 µM
COc1cc([C@@H]2c3cc4c(cc3[C@H](O)[C@H]3COC(=O)[C@H]23)OCO4)cc(OC)c1OC [PODOFILOX],,,,,,,,0.012 µM,
CC[P+](CC)(CC)Cc1ccc(C(=O)c2ccccc2)cc1,> 254 µM,> 100 µM,,,,> 100 µM,> 100 µM,> 254 µM,> 300 µM
FC(F)(F)c1ccc([P+](Cc2ccc(Cc3ccc(C[P+](c4ccc(C(F)(F)F)cc4)(c4ccc(C(F)(F)F)cc4)c4ccc(C(F)(F)F)cc4)cc3)cc2)(c2ccc(C(F)(F)F)cc2)c2ccc(C(F)(F)F)cc2)cc1.[Br-].[Br-],1.72 µM,0.28 µM,338,1.2,1.6,0.37 µM,0.23 µM,7.52 µM,77.1 µM
Nc1nc(N)nc(Nc2ccc([As]3SCC(CO)S3)cc2)n1 (configuration not stated) [MELARSOPROL],0.0075 µM,,,,,,,,
CC[P+](CC)(CC)Cc1ccc(C(=O)c2ccc(C[P+](CC)(CC)CC)cc2)cc1,77.8 µM,> 100 µM,,,,> 100 µM,> 100 µM,> 149 µM,> 300 µM
CC(C)C[P+](Cc1ccc(Oc2ccc(C[P+](CC(C)C)(CC(C)C)CC(C)C)cc2)cc1)(CC(C)C)CC(C)C.[Br-].[Br-],1.62 µM,1.06 µM,> 507,1.8,1.3,0.8 µM,0.59 µM,51.1 µM,> 300 µM
CC(C)[P+](Cc1ccc(C(=O)c2ccc(C[P+](C(C)C)(C(C)C)C(C)C)cc2)cc1)(C(C)C)C(C)C.[Br-].[Br-],9.6 µM,38.8 µM,,1.9,1.6,33.4 µM,20.6 µM,> 130 µM,
O=S(=O)([O-])c1cccc([P+](Cc2ccc(Oc3ccc(C[P+](c4ccccc4)(c4ccccc4)c4cccc(S(=O)(=O)[O-])c4)cc3)cc2)(c2ccccc2)c2ccccc2)c1,> 92 µM,> 100 µM,,,,> 100 µM,> 100 µM,90.5 µM,> 300 µM
FC(F)(F)c1ccc([P+](Cc2ccc(Oc3ccc(C[P+](c4ccc(C(F)(F)F)cc4)(c4ccc(C(F)(F)F)cc4)c4ccc(C(F)(F)F)cc4)cc3)cc2)(c2ccc(C(F)(F)F)cc2)c2ccc(C(F)(F)F)cc2)cc1.[Br-].[Br-],5.26 µM,0.28 µM,723,1.2,1.3,0.32 µM,0.24 µM,9.93 µM,174 µM
N=C(N)c1ccc(/N=N/Nc2ccc(C(=N)N)cc2)cc1 [DIMINAZENE],,2.62 µM,,5.1,4.6,,0.517 µM,,
C[P+](C)(Cc1ccc(Oc2ccc(C[P+](C)(C)c3ccccc3)cc2)cc1)c1ccccc1.[Br-].[Br-],3.83 µM,6.15 µM,> 40,0.9,0.9,6.52 µM,7.22 µM,84.5 µM,> 300 µM
O=C(c1ccc(C[P+](c2ccc(C(F)(F)F)cc2)(c2ccc(C(F)(F)F)cc2)c2ccc(C(F)(F)F)cc2)cc1)c1ccc(C[P+](c2ccc(C(F)(F)F)cc2)(c2ccc(C(F)(F)F)cc2)c2ccc(C(F)(F)F)cc2)cc1.[Br-].[Br-],16.4 µM,2.73 µM,> 60,0.5,1.7,8.51 µM,5.05 µM,25 µM,> 300 µM
C[P+](C)(Cc1ccc(C(=O)c2ccccc2)cc1)c1ccccc1.[Br-],16.9 µM,45.8 µM,> 7,1.1,1.1,46.6 µM,42.7 µM,> 241 µM,> 300 µM

# Source: ChEMBL document CHEMBL2040794, “Synthesis and structure-activity analysis of new phosphonium salts with potent activity against African trypanosomes” (J Med Chem, 2012)
